Data as given in ChEMBL document CHEMBL3352726, “Constrained bithiazoles: small molecule correctors of defective ΔF508-CFTR protein trafficking” (J Med Chem, 2014).
pEC50: −log10 of the molar value.

These compounds were tested against Cystic fibrosis transmembrane conductance regulator (Homo sapiens, UniProt P13569, F508DEL) (assay: Correction of defective trafficking of human deltaF508 mutant CFTR protein expressed in FRT epithelial cells coexpressing YFP-H148Q/I152L protein assessed as iodide influx for 16 to 20 hrs by fluorescence assay). Conditions: read-out: IC50 (the source's name).
Chain of Cystic fibrosis transmembrane conductance regulator (P13569 as listed by the source): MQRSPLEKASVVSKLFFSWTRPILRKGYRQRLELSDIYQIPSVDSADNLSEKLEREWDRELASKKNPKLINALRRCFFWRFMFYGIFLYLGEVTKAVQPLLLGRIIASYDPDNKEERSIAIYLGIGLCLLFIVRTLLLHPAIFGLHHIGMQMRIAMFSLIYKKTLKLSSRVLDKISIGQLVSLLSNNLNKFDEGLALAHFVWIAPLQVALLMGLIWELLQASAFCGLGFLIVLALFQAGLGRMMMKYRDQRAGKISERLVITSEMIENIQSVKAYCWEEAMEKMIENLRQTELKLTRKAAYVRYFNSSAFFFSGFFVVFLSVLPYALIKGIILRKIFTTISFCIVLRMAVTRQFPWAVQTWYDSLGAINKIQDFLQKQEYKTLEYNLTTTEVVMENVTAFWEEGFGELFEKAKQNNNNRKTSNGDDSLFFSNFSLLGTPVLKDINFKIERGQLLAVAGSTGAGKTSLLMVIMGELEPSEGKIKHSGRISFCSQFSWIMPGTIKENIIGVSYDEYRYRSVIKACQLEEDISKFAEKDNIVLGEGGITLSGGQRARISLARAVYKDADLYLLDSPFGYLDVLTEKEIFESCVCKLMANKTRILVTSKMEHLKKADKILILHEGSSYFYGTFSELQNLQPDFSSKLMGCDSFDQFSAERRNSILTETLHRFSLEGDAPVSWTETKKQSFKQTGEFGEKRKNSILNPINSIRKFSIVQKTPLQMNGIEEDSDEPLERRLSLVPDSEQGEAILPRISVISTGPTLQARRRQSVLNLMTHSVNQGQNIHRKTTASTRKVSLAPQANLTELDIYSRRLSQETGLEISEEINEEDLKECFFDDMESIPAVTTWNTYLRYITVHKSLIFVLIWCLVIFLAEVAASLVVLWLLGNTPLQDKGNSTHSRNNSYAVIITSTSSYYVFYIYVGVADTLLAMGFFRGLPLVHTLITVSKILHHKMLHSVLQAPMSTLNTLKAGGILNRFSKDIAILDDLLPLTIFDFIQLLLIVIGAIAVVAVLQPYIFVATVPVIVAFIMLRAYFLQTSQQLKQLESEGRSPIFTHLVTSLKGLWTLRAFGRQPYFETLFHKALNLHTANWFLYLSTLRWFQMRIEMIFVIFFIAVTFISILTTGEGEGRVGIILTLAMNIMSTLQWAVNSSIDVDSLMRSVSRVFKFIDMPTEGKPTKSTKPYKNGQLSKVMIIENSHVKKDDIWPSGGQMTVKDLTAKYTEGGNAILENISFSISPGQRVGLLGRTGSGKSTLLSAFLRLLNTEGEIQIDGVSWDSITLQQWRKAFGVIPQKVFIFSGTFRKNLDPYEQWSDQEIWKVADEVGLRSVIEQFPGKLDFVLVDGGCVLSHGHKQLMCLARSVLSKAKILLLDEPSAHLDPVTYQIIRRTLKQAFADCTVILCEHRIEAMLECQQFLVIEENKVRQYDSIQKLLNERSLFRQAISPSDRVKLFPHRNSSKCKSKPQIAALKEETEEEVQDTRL
Type: cell-based, Epithelial cell
How it was run: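 FRT cells stably coexpressing human ΔF508-CFTR and YFP-H148Q/I152L, grown 24 h at 37 °C (5% CO2), then exposed 16–20 h to compound at various concentrations; DMSO vehicle negative control and a bithiazole benzamide positive control. Washed, 20 min in PBS with forskolin 20 μM plus genistein 50 μM. YFP fluorescence (ex 500/em 535 nm) read 2 s baseline, then 12 s after iodide-substituted PBS addition. Influx rate came from exponential fit of final 11.5 s, extrapolated initial slope, normalized to background-subtracted initial fluorescence. EC50/Vmax came from four-parameter logistic fit.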
COc1ccc(Cl)cc1Nc1nc2c(s1)CCCCc1nc(NC(=O)C(C)(C)C)sc1-2 showed a pEC50 of 5.39. Compound COc1ccc(Cl)cc1Nc1nc2c(s1)CCCc1nc(NC(=O)C3CC3)sc1-2 has a pEC50 of 5.05. COc1ccc(Cl)cc1Nc1nc(-c2sc(NC(=O)c3ccccc3)nc2C)cs1 was tested, and the pEC50 was 5.22. COC(=O)CCC(=O)Nc1nc2c(s1)-c1nc(Nc3cc(Cl)ccc3OC)sc1CCCC2 was tested, and the pEC50 was 5.08. In the case of COc1ccc(Cl)cc1Nc1nc2c(s1)CCCCc1nc(NC(=O)c3ccno3)sc1-2, the pEC50 was 5.18. Compound CN(C)c1ccc(Cl)cc1Nc1nc2c(s1)CCCc1nc(NC(=O)C(C)(C)C)sc1-2 has a pEC50 of 5.16. For CN(C)c1cccc(Nc2nc3c(s2)CCCc2nc(NC(=O)C(C)(C)C)sc2-3)c1, the pEC50 was 5.66. For Cc1cccnc1Nc1nc2c(s1)CCCc1nc(NC(=O)C(C)(C)C)sc1-2, the pEC50 was 5.14. With CCC(C)C(=O)Nc1nc2c(s1)-c1nc(Nc3cc(Cl)ccc3OC)sc1CCC2 (stereo not drawn) the pEC50 was 5.18. With COc1ccc([N+](=O)[O-])cc1Nc1nc2c(s1)CCCCc1nc(NC(=O)C(C)(C)C)sc1-2 the pEC50 was 6.05. Compound COc1ccc(Cl)cc1Nc1nc2c(s1)CCCc1nc(NC(=O)C(C)C)sc1-2 has a pEC50 of 5.24. Compound COc1ccc(Cl)cc1Nc1nc2c(s1)CCCCc1nc(N)sc1-2 has a pEC50 of 5.04. CN(C)c1cccc(Nc2nc3c(s2)CCCCc2nc(NC(=O)C(C)(C)C)sc2-3)c1 was tested, and the pEC50 was 5.28. Compound COc1ccc(Cl)cc1Nc1nc2c(s1)CCCCc1nc(NC(=O)C(C)C)sc1-2 has a pEC50 of 5.06. For COc1ccc(Cl)cc1Nc1nc2c(s1)CCCc1nc(N)sc1-2, the pEC50 was 4.96. CCC(C)C(=O)Nc1nc2c(s1)-c1nc(Nc3cc(Cl)ccc3OC)sc1CCCC2 (stereo not drawn) was tested, and the pEC50 was 5.54. Work on COc1ccc(Cl)cc1Nc1nc2c(s1)CCCc1nc(NC(=O)C(C)(C)C)sc1-2 yielded a pEC50 of 5.64. Compound COC(=O)CCC(=O)Nc1nc2c(s1)-c1nc(Nc3cc(Cl)ccc3OC)sc1CCC2 has a pEC50 of 5.06. Work on COc1ccc(Cl)cc1Nc1nc2c(s1)CCCc1nc(NC(=O)c3ccno3)sc1-2 yielded a pEC50 of 5.32. Work on CN(C)c1ccc(Cl)cc1Nc1nc2c(s1)CCCCc1nc(NC(=O)C(C)(C)C)sc1-2 yielded a pEC50 of 5.68. COc1ccc(Cl)cc1Nc1nc2c(s1)CCCCc1nc(NC(=O)C3CC3)sc1-2 gave a pEC50 of 5.35. With Cc1cccnc1Nc1nc2c(s1)CCCCc1nc(NC(=O)C(C)(C)C)sc1-2 the pEC50 was 5.28. For COc1ccc([N+](=O)[O-])cc1Nc1nc2c(s1)CCCc1nc(NC(=O)C(C)(C)C)sc1-2, the pEC50 was 5.44.
